Measured values as given in ChEMBL document CHEMBL4732059, “Structure-guided modification of isoxazole-type FXR agonists: Identification of a potent and orally bioavailable FXR modulator” (Eur J Med Chem, 2021).
Calls of active or inactive are those of the source. The calls are words filed in the database; no cut-off is given here.

How the values were obtained:
[1] = test system: HepG2; test: Cytotoxicity against human HepG2 cells assessed as cell viability upto 40 uM after 48 hrs by MTT assay; assay type: cell-based; conditions: hepg2, 48 h
Summary of the method: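 HepG2 cells in DMEM/10% FBS seeded at 1×10⁵/mL and grown 24 h, then exposed to 0.1, 1, 10, 40 and 80 µM for 48 h. MTT (5 mg/mL stock) added for 4 h at 37 °C in the dark, formazan dissolved in DMSO, absorbance read at 490 nm; mean ± SD, n = 3.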

[2] = molecular target: T1, Bile acid receptor (Homo sapiens) (UniProt Q96RI1); test: Agonist activity at human FXR in HepG2 cells assessed as nuclear translocation at 1 uM for 16 hrs by immunofluorescence analysis; assay type: cell-based; conditions: filed as agonist
T1 sequence (whole entry): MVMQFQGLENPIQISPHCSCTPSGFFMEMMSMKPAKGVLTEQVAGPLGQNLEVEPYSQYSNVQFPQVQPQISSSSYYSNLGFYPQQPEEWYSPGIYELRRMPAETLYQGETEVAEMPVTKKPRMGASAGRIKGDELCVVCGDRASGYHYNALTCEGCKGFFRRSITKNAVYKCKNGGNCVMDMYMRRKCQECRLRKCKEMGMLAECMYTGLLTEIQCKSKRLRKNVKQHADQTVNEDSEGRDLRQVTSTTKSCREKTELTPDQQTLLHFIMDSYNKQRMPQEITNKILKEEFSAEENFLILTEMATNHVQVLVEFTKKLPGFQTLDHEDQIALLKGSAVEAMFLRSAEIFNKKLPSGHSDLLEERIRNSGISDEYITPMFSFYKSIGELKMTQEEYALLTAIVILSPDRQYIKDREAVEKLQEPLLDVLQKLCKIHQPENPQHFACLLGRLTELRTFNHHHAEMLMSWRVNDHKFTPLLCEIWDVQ

[3] = test system: HepG2; test: Upregulation of FXR level in human HepG2 cells at 1 to 10 uM for 16 hrs by Western blot analysis; assay type: functional, cell-based; conditions: dose 1-10 µM
Summary of the method: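 HepG2 cells treated for 16 h, washed, lysed on ice and centrifuged; protein quantified by BCA. Equal protein run on 12% SDS-PAGE and transferred to PVDF. Probed overnight at 4 °C with anti-FXR, […], anti-CYP7A1 or anti-BSEP antibody, then HRP secondary 1 h at 37 °C; ECL detection.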

[4] = Half life in C57BL/6J mouse at 20 mg/kg, po measured upto 24 hrs by LC-MS analysis; assay type: ADME, organism-based; conditions: in vivo
Summary of the method: (§1)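 Male C57BL/6J mice (22–24 g, n = 5), single oral dose 20 mg/kg in 0.5% CMC-Na PBS. Plasma sampled at 0.25, 0.5, 1, 2, 4, 8, 12 and 24 h, centrifuged, and supernatant analysed by LC-MS/MS in positive ion mode. Parameters from noncompartmental analysis; mean ± SD, n = 5.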

[5] = Tmax in C57BL/6J mouse at 20 mg/kg, po measured upto 24 hrs by LC-MS analysis; assay type: ADME, organism-based; conditions: in vivo; summary of the method: as §1
[6] = Cmax in C57BL/6J mouse at 20 mg/kg, po measured upto 24 hrs by LC-MS analysis; assay type: ADME, organism-based; parameters: route oral, dose 20 mg/kg, time <=24; conditions: in vivo; summary of the method: as §1
[7] = AUC (0 to t) in C57BL/6J mouse at 20 mg/kg, po measured upto 24 hrs by LC-MS analysis; assay type: ADME, organism-based; parameters: route oral, dose 20 mg/kg, time <=24; conditions: in vivo; summary of the method: as §1

| SMILES | Activity [1] | Activity [2] | Activity [3] | half-life [4] [h] | Tmax [5] [h] | Cmax [6] [ng/mL] | AUC(0-t) at 24 h [7] [ng·h/mL] |
| --- | --- | --- | --- | --- | --- | --- | --- |
| CC(C)c1onc(-c2c(Cl)cccc2Cl)c1COc1ccc(/C=C/c2cccc(C(=O)O)c2)c(Cl)c1 | Non-Toxic | Active |  |  |  |  |  |
| O=C(O)c1cccc(NC(=O)N2CCC(OCc3c(-c4ccccc4OC(F)(F)F)noc3C3CC3)CC2)c1 | Non-Toxic |  | Active | 10.6 | 4.8 | 2350 | 36100 |
